STAT3 activator: activators of IL-6 induced STAT3 signaling; U3A cells, IL-6 STAT3-luciferase reporter, luminescence; 100% = signal with IL-6 EC80 alone; activation (% of control), % at 5.6 µM; 190,000 tested, 0.91% active; AID 871;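 active = activation above the screen-wide mean of compound activation plus 3 SD, cut at about 130% in these data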;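 note: 0% = background luminescence of wells with medium and substrate only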
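Material: STAT3-luciferase reporter U3A cells; Probe or stimulus: IL-6 (33 ng/mL); Incubation: compound pre-incubation 1 h before IL-6, then 6 h stimulation at 37 °C; Technique: luminescence from STAT3-driven luciferase reporter; Evaluation: % activation versus median of IL-6-stimulated wells; Controls: IL-6-only high control.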
STAT1 inh: inhibitors of IFN-gamma induced STAT1 signaling; NIH 3T3 STAT1-luciferase reporter, luminescence; inhibition, % at 5.5 µM; 200,000 tested, 0.35% active; AID 920;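 active = inhibition above a set limit, the mean inhibition across all tested compounds plus 3 SD, cut at about 34% in these data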;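 note: 0% = IFN-gamma with DMSO and 100% = IFN-gamma with 300 µM nifuroxazide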
Cl transport mod: KCC2 (human) Cl- transport modulation; B-score of Tl+ flux slope (higher = more flux/activation; lower = inhibition) at 10 µM; KCC2 cells, thallium flux FluoZin-2 fluorescence; 190,000 tested, 2.2% active; Q9H2X9; AID 1456;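 active = thallium flux slope and its plate-corrected score both differing from the plate sample mean at a set confidence after two filtering rounds, in either direction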;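 note: slope of fluorescence scaled to starting intensity during 10 to 20 s after thallium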
Target sequence (Q9H2X9 whole entry, looked up): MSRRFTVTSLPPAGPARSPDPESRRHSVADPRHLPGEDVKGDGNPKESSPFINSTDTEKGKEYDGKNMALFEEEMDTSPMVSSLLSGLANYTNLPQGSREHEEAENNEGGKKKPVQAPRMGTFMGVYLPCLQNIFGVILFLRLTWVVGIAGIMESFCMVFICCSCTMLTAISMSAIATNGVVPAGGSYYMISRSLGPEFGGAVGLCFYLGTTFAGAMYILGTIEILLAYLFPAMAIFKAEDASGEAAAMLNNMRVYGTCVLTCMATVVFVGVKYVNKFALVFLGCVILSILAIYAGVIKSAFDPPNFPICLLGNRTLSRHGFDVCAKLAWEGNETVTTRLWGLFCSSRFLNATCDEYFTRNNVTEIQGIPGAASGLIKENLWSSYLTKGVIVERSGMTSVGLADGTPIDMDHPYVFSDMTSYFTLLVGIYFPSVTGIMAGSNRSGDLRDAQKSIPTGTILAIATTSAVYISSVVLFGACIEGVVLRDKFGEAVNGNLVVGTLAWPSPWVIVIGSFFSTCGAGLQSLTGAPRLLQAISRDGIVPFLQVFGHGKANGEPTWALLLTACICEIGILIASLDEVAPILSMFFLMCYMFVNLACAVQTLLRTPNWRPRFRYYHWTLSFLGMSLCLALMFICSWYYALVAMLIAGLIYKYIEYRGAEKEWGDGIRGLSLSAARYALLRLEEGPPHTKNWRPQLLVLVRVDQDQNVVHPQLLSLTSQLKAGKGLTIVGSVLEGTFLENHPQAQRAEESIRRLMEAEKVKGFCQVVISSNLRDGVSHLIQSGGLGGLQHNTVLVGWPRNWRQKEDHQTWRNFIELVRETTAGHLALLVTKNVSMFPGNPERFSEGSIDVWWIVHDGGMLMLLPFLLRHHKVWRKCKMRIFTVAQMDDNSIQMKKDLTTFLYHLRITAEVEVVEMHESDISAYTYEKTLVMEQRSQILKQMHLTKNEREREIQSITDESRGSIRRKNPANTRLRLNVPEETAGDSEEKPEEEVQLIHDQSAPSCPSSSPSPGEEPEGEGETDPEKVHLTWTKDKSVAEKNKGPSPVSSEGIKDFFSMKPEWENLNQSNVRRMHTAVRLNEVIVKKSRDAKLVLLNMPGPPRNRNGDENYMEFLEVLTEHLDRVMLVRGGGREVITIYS
STAT3 inh: reduces IL-6 driven STAT3 reporter signal | U3A cells, IL-6 STAT3-luciferase reporter, luminescence; host cell line lacks STAT1 | inhibition, % at 5.5 µM | 190,000 tested, 0.89% active | AID 862;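 active = inhibition above the mean inhibition across all screened compounds plus 3 SD, cut at about 44% in these data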;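 note: 0% = DMSO only wells and 100% = 100 µM nifuroxazide control wells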
HSV replic up: HSV replication enhancement | HSV replication augmentation in cells, fold increase | maximum fold increase | 220,000 tested, 0.005% active | AID 1956; in the data active = maximum fold increase above about 1.5; inconclusive = no clear call, values can overlap the other calls; tested in PC3 cells
STAT1 activator: activators of IFN-gamma induced STAT1 signaling. NIH 3T3 STAT1-luciferase reporter, luminescence; 100% = IFN-gamma alone, no compound. activation (% of control), % at 5.5 µM. 200,000 tested, 2.6% active. AID 932;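 active = activation above the screen-wide mean activation plus 3 SD, cut at about 130% in these data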;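 note: raw ratio to IFN-gamma control signal so 100% means no change and 0% no light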
KCC2 sec1: confirmation of human KCC2 transport modulators; shares compounds with Cl transport mod; HEK293-KCC2, thallium flux, FluoZin2 fluorescence; active compounds read high; normalised thallium flux (F/F0 slope) at 10 µM; 3,700 tested, 15% active; AID 1713;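 active = thallium flux slope above the same plate's solvent-only control mean plus 3 SD; inconclusive = the two replicate wells disagree; inactive = no significant difference from solvent-only control wells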
KCC2 bumet counter: thallium flux despite bumetanide block in KCC2 cells, secondary assay 3. HEK293-KCC2 + bumetanide/ouabain, thallium flux FluoZin2; active compounds read high. normalized thallium flux at 10 µM. shares compounds with Cl transport mod. 3,700 tested, 49% active. AID 1714;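 active = thallium entry rate above the same plate's blocked-transporter control wells by more than 3 SD; inconclusive = the two repeat wells disagree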;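 note: raw slope of fluorescence over initial fluorescence between 10 and 20 s after thallium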
KCC2 sec2: KCC2 (human) modulation, second secondary assay. shares compounds with Cl transport mod. HEK293-KCC2, thallium flux FluoZin2 fluorescence; actives lie on both sides; F/F0 rise rate, 10–20 s post-thallium. 3,700 tested, 23% active. AID 1715. normalized thallium flux at 10 µM;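 active = thallium flux slope more than 3 SD above or below the plate's solvent-only control mean, mostly below; inconclusive = the two repeat wells disagreed; inactive = no significant shift from solvent-only controls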;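 note: raw slope with 0.1% DMSO as baseline and bumetanide as block control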
HEK293 Tl flux: parental HEK flux effect, counter-screen; HEK293 parental cells, thallium flux FluoZin2, ouabain; baseline-ratio fluorescence slope, 10–20 s after thallium; shares compounds with Cl transport mod; thallium flux rate (normalised fluorescence) at 10 µM; AID 1716; 3,700 tested, 46% active;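 active = thallium flux rate significantly above the same plate's solvent-only control wells, beyond their mean plus 3 SD; inconclusive = the two replicate wells gave conflicting results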
KCC2 ouabain: modulates human KCC2 on retest with ouabain. shares compounds with Cl transport mod. HEK293-KCC2, thallium flux FluoZin2 fluorescence; bidirectional: low = inhibitor, high = activator. raw Tl+ flux slope (below DMSO = inhibition, above = activation) at 10 µM. 3,700 tested, 48% active;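 active = thallium flux slope beyond 3 SD from same-plate DMSO control mean in most replicates, usually higher, sometimes lower; inconclusive = repeat tests gave conflicting results; inactive = no significant difference from controls in most replicates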;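 note: slope of initial-normalized fluorescence between seconds 10 and 20 after thallium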
HEK293 Tl flux2: acts in parental HEK cells, second KCC2 counter-screen. thallium flux slope at 10 µM. shares compounds with Cl transport mod. 3,700 tested, 33% active. HEK293 parental, thallium flux FluoZin-2 fluorescence slope;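 active = thallium flux slope above the same plate's solvent-control mean plus 3 SD in both duplicate wells; inconclusive = duplicate wells that disagreed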;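 note: run without ouabain in cells lacking the KCC2 cotransporter; slope of fluorescence scaled to its starting value between 10 and 20 s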
Starred values were filed as active, the others as inactive; i = inactive; ? = inconclusive; / = no result shown. Sampled rows, rich in hits. Any-hit rate of the full collection: about 5.5%.

SMILES	STAT3 activator	STAT1 inh	Cl transport mod	STAT3 inh	HSV replic up	STAT1 activator	KCC2 sec1	KCC2 bumet counter	KCC2 sec2	HEK293 Tl flux	KCC2 ouabain	HEK293 Tl flux2
CCCn1nnc(NC(=O)c2ccc(-c3cccc(Cl)c3)o2)n1	90.5	-8.8	-1.46	13.5	i	107.8	/	/	/	/	/	/
O=C(Cc1csc(Nc2nc(=S)[nH]c3ccccc23)n1)N1CCN(c2cccc(Cl)c2)CC1	132.4	3.3	25.2*	-35.4	i	95.4	?	0.0749*	0.036	0.0303*	0.0532*	0.0137*
O=C(NCC1CCCN(C(=O)c2cscn2)C1)c1ccc(-c2ccccc2)cc1 (centres undefined)	100.9	-0.1	-5.28*	4.8	i	100.0	0.00533	0.0045	0.0207*	?	0.0122*	0.0106
Cc1cc([N+](=O)[O-])ccc1NC(=O)C[n+]1ccc(N(C)C)cc1	95.4	3.1	0.0101	7.6	i	95.5	/	/	/	/	/	/
CCc1ccc(NC(=O)C(=O)N/N=C(\C)CC(=O)NCc2ccc(Cl)cc2)cc1	100.6	-6.8	-0.138	3.7	i	104.7	/	/	/	/	/	/
O=c1nc(/C=C/c2cccn2-c2ccc([N+](=O)[O-])cc2)cc(C(F)(F)F)[nH]1	99.7	-0.2	-1.43	2.4	i	98.8	/	/	/	/	/	/
Fc1ccc(C2c3[nH]c4ccccc4c3CCN2Cc2ccoc2)cc1 (centres undefined)	115.4	-1.1	-0.409	-13.1	i	99.6	/	/	/	/	/	/
Cc1csc(NC(=O)CS(=O)(=O)Cc2ccccc2)n1	107.9	2.0	-0.902	-8.0	i	98.0	/	/	/	/	/	/
COc1cc(OC)cc(-c2nc3ccccc3c(=O)n2OC(=O)c2ccc(Br)cc2)c1	102.3	14.1	-0.596	-2.3	i	87.5	/	/	/	/	/	/
COc1ccccc1/C=C(/C(=O)OCC(=O)N(C)Cc1ccccc1)c1ccccc1	104.5	3.6	-0.833	0.5	i	96.7	/	/	/	/	/	/
Fc1ccccc1/C=N/n1cc(-c2ccccc2)[nH]c1=S	/	/	74.8*	/	i	/	0.0258*	0.124*	0.0347	0.0534*	0.067*	0.0172*
CSCc1cc(N2CCOCC2)nc(SCc2ccc(Cl)c(Cl)c2)n1	107.1	1.6	-0.00136	-2.3	i	98.5	/	/	/	/	/	/
CN(Cc1ccc(F)cc1)C(=O)CCc1nnc(-c2ccccc2)o1	105.6	-31.8	-1.1	-1.2	i	128.1	/	/	/	/	/	/
Cc1cc([N+](=O)[O-])ccc1N=Nc1c(N)[nH]n(-c2ccccc2)c1=O	98.5	-5.5	0.0127	3.1	i	103.7	/	/	/	/	/	/
CCOC(=O)N/N=C/C=C/c1ccccc1	102.9	-29.7	0.433	-3.3	i	126.0	/	/	/	/	/	/
COc1ccc(S(=O)(=O)Nc2ccccc2C(F)(F)F)cc1	99.7	4.8	0.439	3.4	i	97.4	/	/	/	/	/	/
COc1ccc(C(=O)On2c(-c3ccc(Br)cc3)nc3ccccc3c2=O)cc1	97.6	1.4	5.8*	3.1	i	98.8	0.00621	?	0.0388*	0.0118*	?	0.0219*
COc1cccc(C(=O)CSc2nnc(CNS(=O)(=O)c3ccc(C)cc3)n2C)c1	100.8	-3.5	-4.16*	7.9	i	103.2	0.00995	0.00715	0.0324	0.00841	0.0235	0.0114*
c1ccc(-c2cn3nc4c(nc3n2)CCCC4)cc1	27.8	52.7*	-4.51*	87.3*	i	51.9	0.00758	0.00503	0.0257*	?	0.0163*	0.00813*
O=C(NCc1cccs1)C1CCN(c2nc3ccccc3o2)CC1	90.5	-1.5	/	16.4	/	101.4	0.00762	0.00629	0.0333	0.0043	0.016*	0.0115
COc1cc(OC)cc(C(=O)NC2CCN(CC(=O)Nc3cccc4ccccc34)CC2)c1	102.8	3.0	-0.367	-1.9	i	93.3	/	/	/	/	/	/
O=C1C(Cl)=C(Nc2ccccc2)C(=O)c2ccccc21	127.3	-6.6	4.45*	-31.3	i	105.6	0.0084	0.0066	0.0396	0.00444	0.0222	0.0108
COc1cc(C(=S)N2CCOCC2)cc(OC)c1OC(=O)Cc1ccc(F)cc1	106.8	1.7	-4.31*	-8.1	i	98.5	0.00918	0.00689	0.028*	0.00392	0.0159*	0.0114
COC(=O)c1cc(NC(=O)CSc2nncn2C)cc(C(=O)OC)c1	100.6	-0.5	/	6.2	i	100.4	/	/	/	/	/	/
COC(=O)c1ccccc1NC(=S)NC(=O)COc1ccccc1Cl	91.6	-0.1	18.5*	16.2	/	100.1	0.0228*	0.0498*	?	0.0119*	0.024*	0.0158*
SMILES	STAT3 activator	STAT1 inh	Cl transport mod	STAT3 inh	HSV replic up	STAT1 activator	KCC2 sec1	KCC2 bumet counter	KCC2 sec2	HEK293 Tl flux	KCC2 ouabain	HEK293 Tl flux2
CCN(c1ccccc1)S(=O)(=O)c1ccc(Cl)c(NC(=O)CN(C)C2CCN(C)CC2)c1	/	/	0.553	/	i	/	/	/	/	/	/	/
N#C/C(=C\c1ccc([N+](=O)[O-])o1)C(=O)Nc1ccc(F)cc1	92.4	14.1	0.272	11.0	?	87.2	/	/	/	/	/	/
C/C(CC(=O)Nc1ccc(Cl)cn1)=N\NC(=O)Cc1cccs1	/	/	0.00636	/	i	/	/	/	/	/	/	/
CNc1ccc(/C=C(\CCC(=O)O)c2nc3ccccc3s2)cc1[N+](=O)[O-]	106.4	-10.6	-5.47*	1.7	i	109.7	0.00944	0.00618	0.0248*	0.00834	0.0127*	0.0115
CC(C)n1c(-c2ccc(N(C)C)cc2)nc2ccccc21	110.0	-28.5	-3.32*	-6.6	i	126.0	0.00709	0.00491	0.0283	?	0.0175	0.00948
Cn1nc(C(=O)Nc2nc3ccc(S(C)(=O)=O)cc3s2)ccc1=O	91.5	0.8	4.66*	8.9	/	99.2	0.0118	0.0207*	0.0324	0.0132*	0.0261	?
O=C(COc1ccc(Br)cc1)Nc1ccc(Cc2ccncc2)cc1	83.5	-1.3	-2.45	24.6	i	99.3	/	/	/	/	/	/
COc1ccc(NC(=S)N/C(=N/S(=O)(=O)c2ccc(C)cc2)c2ccccc2)cc1	104.4	-30.3	4.18*	-4.0	i	125.0	?	0.02*	0.0321	0.0129*	0.0262*	0.0122
C(=C\c1ccco1)/c1nc2ccccc2[nH]1	83.8	-11.8	1.09	23.4	?	110.7	/	/	/	/	/	/
COc1ccc(-c2cc(CCCC(=O)NCCc3ccccc3)no2)cc1	/	/	-4.3*	/	i	/	0.00901	0.00673	?	0.00702	0.0157*	0.0103
